Reference: PubChem BioAssay AID651740 (Broad Institute, 2012)
The whole screen tested about 5,600 compounds, of which about 1,200 (21%) were called active. Another 3% or so got no clear call; they are omitted. Not all results are given here. Values without a mark were called inactive.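 The calls were made as follows: active = mean inhibition above about 95%, with at least 55% of replicates also reaching it (limit read from the data); inconclusive = meets just one of the two conditions; inactive = meets neither condition.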

Assay: inhibitors of intracellular T. cruzi replication, confirmation, NIH3T3 host cells, beta-gal parasites, cherry-pick, set 2 (AID 651740);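 also: plate controls were neutral control median for no effect and positive control median for full effect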
Settings: T. cruzi beta-gal in NIH3T3, GalScreen luminescence, 90 h; at 2.09 µM; stronger effect = higher value
Outline: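 Material: beta-gal T. cruzi in mouse NIH/3T3 fibroblasts / Medium: DMEM, 2% FBS, 1% PSG / Also added: T. cruzi trypomastigotes, 5000 per well / Compound: single dose, 100 nL pinned DMSO compound / Timing: ≥90 h co-culture with compound, 60 min detection reagent / Technique: GalScreen lysis and luminescent beta-gal signal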
For `CC(C)CC#Cc1cnc2c(c1)C(=O)N([C@@H](C)CO)C[C@@H](C)[C@H](CN(C)C(=O)Cc1ccncc1)O2`, the inhibition was 29.7%.
Compound `C[C@H]1CCCCO[C@H](CN(C)Cc2ccccc2)[C@@H](C)CN([C@@H](C)CO)C(=O)c2cc(NC(=O)c3ccccc3)ccc2O1` has an inhibition of 68.2%.
In the case of `CN1c2ccc(-c3ccccc3)cc2[C@H]2[C@H](CCN2C(=O)Cc2ccccn2)[C@H]1CO`, the inhibition is reported as 72.9%.
`O=S(=O)(Cc1ccccc1)N1CCCCN2[C@@H](CO)[C@H](c3ccc(-c4cccnc4)cc3)[C@@H]2C1` gave an inhibition of 62.1%.
Compound `COCC#Cc1ccc([C@@H]2[C@H](CO)N3CCCCN(C(=O)CN(C)C)C[C@@H]23)cc1` has an inhibition of 29.5%.
In the case of `COc1ccc(NC(=O)N2CC[C@@H]3[C@@H](CO)N(C)c4ccc(-c5cccc(F)c5)cc4[C@@H]32)cc1`, the inhibition is reported as 106% (active).
Work on `Cc1ccc(-c2ccc3c(c2)O[C@H](CN(C)C)[C@@H](C)CN([C@H](C)CO)S3(=O)=O)cc1` yielded an inhibition of 41.9%.
With `C[C@@H]1CCCCO[C@H](CN(C)Cc2ccccc2)[C@@H](C)CN([C@@H](C)CO)C(=O)c2cc(NC(=O)Nc3ccc(F)cc3)ccc2O1` the inhibition was 103% (active).
`COc1ccc(NC(=O)N(C)C[C@@H]2Oc3c(NC(=O)NC4CCCCC4)cccc3C(=O)N([C@@H](C)CO)C[C@@H]2C)cc1` showed an inhibition of 23.4%.
In the case of `N#C[C@@H]1[C@@H](c2ccc(C#Cc3cccc(F)c3)cc2)[C@@H](CO)N1C(=O)C1CCC1`, the inhibition is reported as 62.2%.
Work on `O=C(Nc1cccc(F)c1)N1CCCCN2[C@H](CO)[C@H](c3ccc(C#CC4CC4)cc3)[C@@H]2C1` yielded an inhibition of 89.3%.
Work on `O=C(C[C@@H]1C[C@H]2c3cc(NC(=O)C4CCC4)ccc3O[C@H]2[C@@H](CO)O1)NCc1ccc2c(c1)OCO2` yielded an inhibition of -16.2%.
For `CCCC#Cc1ccc([C@H]2[C@H](CO)N3CCCCN(C(=O)c4ccc5c(c4)OCO5)C[C@@H]23)cc1`, the inhibition was 42.1%.
With `O=C(c1ccncc1)N1CCCCN2[C@H](CO)[C@H](c3ccc(-c4ccccc4)cc3)[C@H]2C1` the inhibition was 68.8%.
With `CNC[C@H]1OCCCC[C@@H](C)Oc2ccc(NS(C)(=O)=O)cc2C(=O)N([C@H](C)CO)C[C@H]1C` the inhibition was -9.33%.
Work on `CN(C)C(=O)c1ccc(-c2ccc([C@@H]3[C@H](CO)N4CCCCN(S(C)(=O)=O)C[C@@H]34)cc2)cc1` yielded an inhibition of 17.3%.
Compound `COCC(=O)N1[C@H](CO)[C@@H](c2ccc(C#Cc3ccccc3F)cc2)[C@@H]1C#N` has an inhibition of 72.9%.
For `C[C@H](O)C#Cc1ccc([C@H]2[C@H]3CN(S(=O)(=O)Cc4ccccc4)CCCCN3[C@H]2CO)cc1`, the inhibition was 11.7%.
With `CCCN(C)C[C@H]1Oc2cc(C#CC3CCCC3)ccc2S(=O)(=O)N([C@H](C)CO)C[C@@H]1C` the inhibition was 68.9%.
`Cc1ccc(S(=O)(=O)Nc2ccc3c(c2)C(=O)N([C@@H](C)CO)C[C@@H](C)[C@H](CN(C)C(=O)Nc2cccc4ccccc24)OCCCC[C@H](C)O3)cc1` gave an inhibition of 66.1%.
In the case of `O=S(=O)(c1ccccc1)N1CC[C@@H]2[C@@H](CO)Nc3ccc(-c4ccccc4F)cc3[C@@H]21`, the inhibition is reported as 98.3% (active).
With `C[C@H]1CN([C@@H](C)CO)C(=O)c2cc(NC(=O)Nc3ccc4c(c3)OCO4)ccc2O[C@@H]1CN(C)Cc1ccc(Oc2ccccc2)cc1` the inhibition was 66.6%.
In the case of `CCCN(C)C[C@@H]1Oc2cc(C#Cc3ccc(F)cc3)ccc2S(=O)(=O)N([C@H](C)CO)C[C@H]1C`, the inhibition is reported as 68.9%.
For `O=C(c1cccc(F)c1)N1CC[C@@H]2[C@@H](CO)Nc3ccc(C#Cc4cccc(F)c4)cc3[C@@H]21`, the inhibition was 106% (active).
For `COc1cccc(C#Cc2ccc([C@@H]3[C@H](C#N)N[C@H]3CO)cc2)c1`, the inhibition was 97.1% (active).
Compound `Cc1ccc(-c2cnc3c(c2)C(=O)N([C@@H](C)CO)C[C@@H](C)[C@H](CN(C)Cc2ccccc2F)O3)cc1` has an inhibition of 72.1%.
For `CC(=O)NC[C@@H]1[C@@H](c2ccc(-c3ccccc3F)cc2)[C@@H](CO)N1C(=O)C1CC1`, the inhibition was 14.2%.
Compound `C[C@H](CO)N1C[C@H](C)[C@H](CN(C)C(=O)Nc2ccc3c(c2)OCO3)Oc2ncc(C#Cc3cccc(F)c3)cc2C1=O` has an inhibition of 36.1%.
For `CN(C)CC#Cc1ccc([C@H]2[C@H]3CN(S(=O)(=O)c4ccccc4F)CCCCN3[C@H]2CO)cc1`, the inhibition was 8.03%.
For `COc1ccc(S(=O)(=O)Nc2ccc3c(c2)C(=O)N([C@H](C)CO)C[C@@H](C)[C@@H](CN(C)CC2CCCCC2)OCCCC[C@@H](C)O3)cc1`, the inhibition was 105% (active).
Compound `Cc1cccc(-c2ccc([C@@H]3[C@H](CO)N4CCCCN(C(=O)c5ccc6c(c5)OCO6)C[C@@H]34)cc2)c1` has an inhibition of 66.9%.
Work on `C[C@H]1CN([C@@H](C)CO)C(=O)c2cc(C#CC3CCCCC3)cnc2O[C@H]1CN(C)S(=O)(=O)c1ccccc1` yielded an inhibition of 77%.
For `C[C@@H]1CN([C@H](C)CO)S(=O)(=O)c2ccc(C#C[C@@H](C)O)cc2O[C@@H]1CN(C)Cc1ccc(-c2ccccc2)cc1`, the inhibition was 96.9% (active).
Compound `C/C=C/c1ccc([C@H]2[C@@H](CNC(C)C)N(c3nc(CC)cs3)[C@H]2CO)cc1` has an inhibition of 89.5%.
Work on `OC[C@@H]1[C@H](c2ccc(C#CC3(O)CCCC3)cc2)[C@H]2CN(Cc3cncnc3)CCCCN12` yielded an inhibition of 79.8%.
In the case of `CCC(=O)N1CC[C@@H]2[C@@H](CO)N(C)c3ccc(-c4cccc(OC)c4)cc3[C@@H]21`, the inhibition is reported as 91.1%.
In the case of `C[C@@H]1CN([C@H](C)CO)C(=O)c2cc(NC(=O)Nc3ccc(F)cc3)ccc2O[C@@H](C)CCCCO[C@@H]1CN(C)CC1CCCCC1`, the inhibition is reported as 104% (active).
With `COc1ccc(S(=O)(=O)Nc2ccc3c(c2)C(=O)N([C@H](C)CO)C[C@H](C)[C@H](CN(C)Cc2ccc(C(F)(F)F)cc2)O3)cc1` the inhibition was 85.4%.
`COCCNC[C@@H]1[C@H](c2ccccc2)[C@H](CO)N1c1nc(C)c(C)s1` showed an inhibition of 5.12%.
With `C[C@@H]1CCCCO[C@H](CN(C)Cc2ccc(Cl)c(Cl)c2)[C@H](C)CN([C@@H](C)CO)C(=O)c2cc(NC(=O)C3CCCCC3)ccc2O1` the inhibition was 110% (active).
